The text below walks through data of ChEMBL document CHEMBL5143669, “Stapled peptides as scaffolds for developing radiotracers for intracellular targets: Preliminary evaluation of a radioiodinated MDM2-binding stapled peptide in the SJSA-1 osteosarcoma model” (Bioorg Med Chem Lett, 2022).

A short description of series [1]: Metabolic stability in athymic mouse plasma assessed as intact labeled peptide level at 3.7 MBq, iv after 2 hrs by RP-HPLC. In kind it is ADME, organism-based. The gist of the method:
(§1)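 Tumor-free athymic mice were given 131I-labeled peptide via tail vein. Plasma was collected at 2 and 4 h (n = 2 per time) and analysed by RP-HPLC on an RP-18 column with an ethanol/0.05 M sodium acetate pH 5.5 gradient at 1 mL/min; intact fraction taken as percentage of plasma radioactivity.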

The nature of series [2]: Metabolic stability in athymic mouse plasma assessed as intact labeled peptide level at 3.7 MBq, iv after 4 hrs by RP-HPLC. Format: ADME, organism-based. The gist of the method:
as §1

The nature of series [3]: Lipophilicity, logD of the compound using n-octanol and phosphate-buffered saline at pH 7.4 by the shake flask method. In kind it is physicochemical. The gist of the method: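 Shake-flask partition of the 125I-labeled peptide between n-octanol and PBS pH 7.4; logD from n = 4.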
Series [4] addresses T1, E3 ubiquitin-protein ligase Mdm2 (Homo sapiens, UniProt Q00987). The series is described as follows: Binding affinity to recombinant human MDM2 by using 5-FAM-PMDM6 by fluorescence polarization based assay. On the technique in general: Fluorescence polarisation rises when a labelled molecule tumbles more slowly, as on binding a larger partner.
Series [5] concerns the target T1, E3 ubiquitin-protein ligase Mdm2. Briefly: Binding affinity to MDM2 (unknown origin).

T1 sequence (Q00987 whole entry): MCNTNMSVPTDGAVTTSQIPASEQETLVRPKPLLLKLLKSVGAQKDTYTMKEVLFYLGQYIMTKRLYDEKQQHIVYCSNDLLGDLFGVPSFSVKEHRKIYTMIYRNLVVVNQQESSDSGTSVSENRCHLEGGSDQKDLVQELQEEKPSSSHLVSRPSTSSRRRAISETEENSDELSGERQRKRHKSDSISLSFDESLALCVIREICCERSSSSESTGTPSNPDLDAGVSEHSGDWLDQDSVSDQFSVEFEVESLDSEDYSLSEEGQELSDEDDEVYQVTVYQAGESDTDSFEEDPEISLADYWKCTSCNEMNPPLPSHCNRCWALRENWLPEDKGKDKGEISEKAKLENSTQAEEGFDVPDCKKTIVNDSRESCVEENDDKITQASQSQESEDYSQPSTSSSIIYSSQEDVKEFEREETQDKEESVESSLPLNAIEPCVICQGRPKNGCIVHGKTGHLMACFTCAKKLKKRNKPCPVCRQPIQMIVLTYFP

In the case of `CC(=O)NC(CCCCNC(=O)c1cccc([131I])c1)C(=O)NCCCCCC(=O)N[C@H](C(=O)N[C@@H](CO)C(=O)N[C@@H](Cc1ccccc1)C(=O)N[C@@]1(C)CCCCCC/C=C/CCC[C@@](C)(C(=O)N[C@@H](CCC(=O)O)C(=O)N[C@@H](CC(N)=O)C(=O)N[C@@H](Cc2ccccc2)C(N)=O)NC(=O)[C@H](CC(C)C)NC(=O)[C@H](CC(C)C)NC(=O)[C@H](C)NC(=O)[C@H](Cc2c[nH]c3ccccc23)NC(=O)[C@H](Cc2ccc(O)cc2)NC(=O)[C@H](CCC(=O)O)NC1=O)[C@@H](C)O` (stereo not given in full), the Stability in series [1] is recorded as 68%; in series [2], 80%.

For orientation: logD means the decadic logarithm of the distribution of all forms, ionised or not, between an organic phase and buffer at a given pH. Regarding `CC(=O)NC(CCCCNC(=O)c1cccc(I)c1)C(=O)NCCCCCC(=O)N[C@H](C(=O)N[C@@H](CO)C(=O)N[C@@H](Cc1ccccc1)C(=O)N[C@@]1(C)CCCCCC/C=C/CCC[C@@](C)(C(=O)N[C@@H](CCC(=O)O)C(=O)N[C@@H](CC(N)=O)C(=O)N[C@@H](Cc2ccccc2)C(N)=O)NC(=O)[C@H](CC(C)C)NC(=O)[C@H](CC(C)C)NC(=O)[C@H](C)NC(=O)[C@H](Cc2c[nH]c3ccccc23)NC(=O)[C@H](Cc2ccc(O)cc2)NC(=O)[C@H](CCC(=O)O)NC1=O)[C@@H](C)O` (stereo not given in full), in series [3], the logD came out at 1.45.

Broadly, the IC50 is the concentration at which inhibition is half-maximal. One may read the Kd as the equilibrium constant for the complex coming apart. Low readings indicate a tighter complex, high ones a looser complex. As to `CC(=O)N[C@@H](CCCCN)C(=O)NCCCCCC(=O)N[C@H](C(=O)N[C@@H](CO)C(=O)N[C@@H](Cc1ccccc1)C(=O)N[C@]1(C)CCCCCC/C=C/CCC[C@@](C)(C(=O)N[C@@H](CCC(=O)O)C(=O)N[C@@H](CC(N)=O)C(=O)N[C@@H](Cc2ccccc2)C(N)=O)NC(=O)[C@H](CC(C)C)NC(=O)[C@H](CC(C)C)NC(=O)[C@H](C)NC(=O)[C@H](Cc2c[nH]c3ccccc23)NC(=O)[C@H](Cc2ccc(O)cc2)NC(=O)[C@H](CCC(=O)O)NC1=O)[C@@H](C)O`, the IC50 in series [4] was determined as 2.8 nM. The Kd in series [5] was 15.1 nM.
